Assay results reported in paper PMC7707623 (Journal of Medicinal Chemistry, 2020).
Values belong to the compound of their own block, whether it stands above or below them.

Key:
[1] = tested on: three independent murine SCLC (mSCLC) cell lines; assay: Cytotoxicity against three murine SCLC cell lines; format: cell-based; settings: Mus musculus, read-out: average EC50
Summary of the method: (§1)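 Murine SCLC cells were allowed to attach overnight, then given test compound as a 10-point log-dilution series. Viability was read by CellTiter-Glo luminescence at 72 h, with the reagent diluted 1:1 in PBS/1% Triton-X. Signals were normalized to DMSO-treated cells and IC50 values came from curve fitting (n = 2 technical replicates). Fold values are ratios of these IC50s.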

[2] = tested on: human SCLC cell lines, H889, H2107, and H128; assay: Dose response against human SCLC cell lines; format: cell-based
[3] = tested on: yeast cells (Sec14); settings: through inhibition of Sec14; cited from earlier work
[4] = tested on: murine SCLC cell line 319N1; assay: Cytotoxicity assay; format: cell-based, mouse
Summary of the method: as §1

[5] = tested on: 319N1-M2KO resistant clones A–E; assay: Cytotoxicity against sulfonamide 27-resistant clones; format: cell-based, mouse; settings: for IC50 fold change, resistant clones versus parental: all five clones A–E
[6] = biological target: T1, p50 (β-tubulin) in 518T2 murine SCLC cells (Mus musculus, UniProt P99024); format: binding; settings: 50 nM to 50 μM, 1.5 h, Alexa Fluor 532 azide
Summary of the method: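 518T2 cells were plated at 1 million per well in DMEM with 5% FBS. Next day the alkyne probe in DMSO was added at 50 nM to 50 μM for 1.5 h at 37 °C, 5% CO2. Cells were PBS-washed and lysed in 1% SDS buffer (50 mM HEPES pH 7.4, 10 mM KCl, 2 mM MgCl2, benzonase). Lysates were copper-clicked to 25 μM Alexa Fluor 532 azide, run on SDS-PAGE and imaged by in-gel fluorescence.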

[7] = tested on: bovine brain tubulin; assay: Microtubule dynamics assay, brain tubulin; format: biochemical
[8] = biological target: human recombinant β3 tubulin (Homo sapiens, UniProt Q13509); assay: Microtubule dynamics assay, recombinant β3 tubulin; format: biochemical
Summary of the method: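 Human αβ-tubulin (TUBA1B with TUBB3, C-terminal His-tag removed by TEV) was expressed in Tni insect cells and purified by Ni-affinity and anion exchange. Compound was added at 1, 5 or 10 μM versus DMSO; kymograph growth rates were taken from 71–119 microtubules over two trials.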

[9] = biological target: T1, p50 (β-tubulin) in 518T2 murine SCLC cells; assay: Cell-based competition with alkyne probe 24; format: binding; settings: probe 24 at 5 μM, pre-treatment with increasing concentrations
[10] = tested on: 518T2 cells; assay: Cell cycle analysis by flow cytometry; format: cell-based, mouse; settings: 300 nM, 24 h
[11] = tested on: 518T2-Tubb5^T238A cells; assay: Dose response in Tubb5 T238A edited cells; format: cell-based, mouse; settings: 518T2-Tubb5^T238A versus 518T2

Compound: O=C(c1ccc(Cl)c([N+](=O)[O-])c1)N1CCN(c2ccccc2)CC1 [Compound 1]
- EC50 [1]: 3210 ± 600 nM
- sensitivity of human SCLC cell lines [2]: exhibited sensitivity
- toxicity to yeast cells [3]: toxic to yeast cells

Compound: O=C(c1ccc(Cl)c([N+](=O)[O-])c1)N1CCN(c2ccccc2Cl)CC1 [Compound 2, (4-Chloro-3-nitrophenyl)(4-(2-chlorophenyl)piperazin-1-yl)methanone]
- antiproliferative activity in words ([4]; 319N1): slightly improved potency

Compound: COc1cccc(N2CCN(C(=O)c3ccc(Cl)c([N+](=O)[O-])c3)CC2)c1 [Compound 3, (4-Chloro-3-nitrophenyl)(4-(3-methoxyphenyl)piperazin-1-yl)methanone]
- fold more potent than benzamide 1 ([4]; 319N1): ~3 fold

Compound: Cc1cccc(N2CCN(C(=O)c3ccc(Cl)c([N+](=O)[O-])c3)CC2)c1 [Compound 4, (4-Chloro-3-nitrophenyl)(4-(m-tolyl)piperazin-1-yl)methanone]
- fold more potent than benzamide 1 ([4]; 319N1): ~3 fold

Compound: Cc1ccc(Cl)cc1N1CCN(C(=O)c2ccc(Cl)c([N+](=O)[O-])c2)CC1 [Compound 10, (4-(5-Chloro-2-methylphenyl)piperazin-1-yl)(4-chloro-3-nitrophenyl)methanone]
- EC50 ([4]; Mus musculus, 319N1): 182 nM
- IC50 fold change, resistant clones versus parental [5]: > 2.5 fold

Compound: O=C(c1ccc(Cl)c([N+](=O)[O-])c1)N1CCN(c2ccccc2F)CC1 [Compound 12]
- fold less active than parent benzamide 1 ([4]; 319N1): 2 fold

Compound: Cc1ccc(Cl)cc1N1CCN(C(=O)c2ccc(F)c([N+](=O)[O-])c2)CC1 [Compound 20, (4-(5-Chloro-2-methylphenyl)piperazin-1-yl)(4-fluoro-3-nitrophenyl)methanone]
- EC50 ([4]; Mus musculus, 319N1): 818 nM

Compound: Cc1ccc(Cl)cc1N1CCN(C(=O)c2ccc(I)c([N+](=O)[O-])c2)CC1 [Compound 22, (4-(5-Chloro-2-methylphenyl)piperazin-1-yl)(4-iodo-3-nitrophenyl)methanone]
- EC50 ([4]; Mus musculus, 319N1): 51 nM

Compound: Cc1ccc(Cl)cc1N1CCN(C(=O)c2ccc(OC(F)(F)F)c([N+](=O)[O-])c2)CC1 [Compound 23, (4-(5-Chloro-2-methylphenyl)piperazin-1-yl)(3-nitro-4-(trifluoromethoxy)phenyl)methan-one]
- EC50 ([4]; Mus musculus, 319N1): 20 nM

- covalent modification of 50 kDa protein (p50), in-gel fluorescence [6]: covalently modified
Compound: C#CCOc1cccc(N2CCN(C(=O)c3ccc(Cl)c([N+](=O)[O-])c3)CC2)c1 [Compound 24, (4-Chloro-3-nitrophenyl)(4-(3-(prop-2-yn-1-yloxy)phenyl)piperazin-1-yl)methanone]

- covalent modification of 50 kDa protein (p50), in-gel fluorescence [6]: not observed
Compound: C#CCOc1cccc(N2CCN(C(=O)c3ccc(C)c([N+](=O)[O-])c3)CC2)c1 [Compound 25, (4-Methyl-3-nitrophenyl)(4-(3-(prop-2-yn-1-yloxy)phenyl)piperazin-1-yl)methanone]
- fold less active compared to 24 ([4]; 319N1): 10 fold

- effect on dynamics of β3 tubulin microtubules, in words ([8]; 1, 5 and 10 μM): dose-dependently altered the dynamics
Compound: COc1cc(OC)cc(N2CCN(C(=O)c3ccc(C=O)c([N+](=O)[O-])c3)CC2)c1 [Compound 26, 4-(4-(3,5-Dimethoxyphenyl)piperazine-1-carbonyl)-2-nitrobenzaldehyde]
- EC50 ([4]; Mus musculus, 319N1): 127 nM
- effect on growth of microtubules of bovine brain tubulin, in words ([7]; 0.5 μM (SI Figure 5C)): potently reduced the growth

Compound: COC(=O)c1c(C)oc2ccc(NS(=O)(=O)c3ccc(Cl)c([N+](=O)[O-])c3)cc12 [Compound 27]
- competition with probe 24 for p50, in words [9]: displaced probe 24 from p50 in a dose-responsive manner
- IC50 fold change, resistant clones versus parental [5]: > 2 fold

Compound: O=C(c1ccc(Cl)cc1)N1CCN(c2ccccc2)CC1 [Compound 28]
- antiproliferative activity in words ([4]; 319N1): complete eradication of antiproliferative activity

Compound: O=C(c1cccc([N+](=O)[O-])c1)N1CCN(c2ccccc2)CC1 [Compound 29]
- antiproliferative activity in words ([4]; 319N1): complete eradication of antiproliferative activity

Compound: COc1cc2c(c(OC)c1OC)-c1ccc(OC)c(=O)cc1[C@@H](NC(C)=O)CC2 [colchicine, reference compound]
- cell cycle effect [10]: induced G2/M cell cycle arrest

Compound: COc1cc([C@@H]2c3cc4c(cc3[C@@H](O[C@@H]3O[C@@H]5CO[C@@H](C)O[C@H]5[C@H](O)[C@H]3O)[C@H]3COC(=O)[C@H]23)OCO4)cc(OC)c1O [etoposide, reference compound]
- cross-resistance of 27-resistant clones, in words ([5]; clones A–E): not cross-resistant

- competition with probe 24 for p50, in words [9]: no such probe competition was observed
Compound: CC[C@]1(O)C[C@H]2CN(CCc3c([nH]c4ccccc34)[C@@](C(=O)OC)(c3cc4c(cc3OC)N(C=O)[C@H]3[C@@](O)(C(=O)OC)[C@H](OC(C)=O)[C@]5(CC)C=CCN6CC[C@]43[C@@H]65)C2)C1 [vincristine, reference compound]

- effect on in vitro microtubule growth rate of β3 tubulin, in words ([8]; up to 10 μM): failed to impair
Compound: (4-Bromo-3-nitrophenyl)(4-(5-chloro-2-methylphenyl)piperazin-1-yl)methanone [Compound 21]
- EC50 ([4]; 319N1 mSCLC cells, quoted in running text): 55 nM
- cell cycle effect [10]: induced G2/M cell cycle arrest
- effect on growth of brain tubulin, in words ([7]; 1 μM): dramatically affected the growth
- reduction of growth of bovine brain microtubules ([7]; 10:1 (tubulin/compound) ratio, compared to control): approximately 80%
- compound resistance compared to parental 518T2 cells [11]: Compound resistance to analog 21 was confirmed
